In ChEMBL document CHEMBL4364294 (J Med Chem, 2019):

Columns and labels:
Conditions in all cases: in vivo; call rule not given here
[1] = Half life in C57Bl6 mouse at 10 mg/kg, po administered as single dose; type: ADME, organism-based
In short: (§1)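 C57Bl/6 mice were given single intravenous or oral doses (oral at 10 and 100 mg/kg). Plasma PK parameters were CL, AUC0-inf, t1/2, Cmax and %F.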

[2] = Half life in C57Bl6 mouse at 100 mg/kg, po administered as single dose; type: ADME, organism-based; in short: as §1
[3] = Cmax in C57Bl6 mouse at 10 mg/kg, po administered as single dose; type: ADME, organism-based; parameters: dose 10 mg/kg, route oral; in short: as §1
[4] = Cmax in C57Bl6 mouse at 100 mg/kg, po administered as single dose; type: ADME, organism-based; parameters: dose 100 mg/kg, route oral; in short: as §1
[5] = Oral bioavailability in C57Bl6 mouse at 10 mg/kg administered as single dose; type: ADME, organism-based
In short: (§2)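 C57Bl/6 mice received a single oral dose of 10 or 100 mg/kg, with iv dosing run for comparison. Plasma AUC0-inf, t1/2, Cmax and oral bioavailability (%F) were determined.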

[6] = Oral bioavailability in C57Bl6 mouse at 100 mg/kg administered as single dose; type: ADME, organism-based; in short: as §2
[7] = Clearance in dog at 1 mg/kg, iv administered as single dose; type: ADME, organism-based, Canis lupus familiaris
In short: (§3)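 Dogs were given single intravenous doses, or oral doses from 5 to 50 mg/kg. Plasma PK parameters were CL, AUC0-inf, t1/2, Cmax and %F.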

[8] = Clearance in dog at 3 mg/kg, iv administered as single dose; type: ADME, organism-based, Canis lupus familiaris; in short: as §3
[9] = Clearance in dog at 10 mg/kg, iv administered as single dose; type: ADME, organism-based, Canis lupus familiaris; in short: as §3
[10] = Clearance in dog at 25 mg/kg, iv administered as single dose; type: ADME, organism-based, Canis lupus familiaris; in short: as §3
[11] = AUC (0 to infinity) in dog at 1 mg/kg, iv administered as single dose; type: ADME, organism-based, Canis lupus familiaris; parameters: dose 1 mg/kg, route intravenous, time infinity; in short: as §3
[12] = AUC (0 to infinity) in dog at 3 mg/kg, iv administered as single dose; type: ADME, organism-based, Canis lupus familiaris; parameters: dose 3 mg/kg, time infinity, route intravenous; in short: as §3
[13] = AUC (0 to infinity) in dog at 10 mg/kg, iv administered as single dose; type: ADME, organism-based, Canis lupus familiaris; parameters: dose 10 mg/kg, time infinity, route intravenous; in short: as §3
[14] = AUC (0 to infinity) in dog at 25 mg/kg, iv administered as single dose; type: ADME, organism-based, Canis lupus familiaris; parameters: dose 25 mg/kg, route intravenous, time infinity; in short: as §3
[15] = AUC (0 to infinity) in dog at 5 mg/kg, po administered as single dose; type: ADME, organism-based, Canis lupus familiaris; parameters: dose 5 mg/kg, time infinity, route oral; in short: as §3
[16] = AUC (0 to infinity) in dog at 15 mg/kg, po administered as single dose; type: ADME, organism-based, Canis lupus familiaris; parameters: dose 15 mg/kg, route oral, time infinity; in short: as §3
[17] = AUC (0 to infinity) in dog at 50 mg/kg, po administered as single dose; type: ADME, organism-based, Canis lupus familiaris; parameters: dose 50 mg/kg, route oral, time infinity; in short: as §3
[18] = AUC (0 to infinity) in dog at 150 mg/kg, po administered as single dose; type: ADME, organism-based, Canis lupus familiaris; parameters: dose 150 mg/kg, time infinity, route oral
[19] = Half life in dog at 1 mg/kg, iv administered as single dose; type: ADME, organism-based, Canis lupus familiaris
In short: (§4)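 Dogs were dosed once, by iv injection or orally, with oral doses spanning 5 to 50 mg/kg. Plasma pharmacokinetic parameters were derived: CL, AUC0-inf, t1/2, Cmax and %F.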

[20] = Half life in dog at 3 mg/kg, iv administered as single dose; type: ADME, organism-based, Canis lupus familiaris; in short: as §4
[21] = Half life in dog at 10 mg/kg, iv administered as single dose; type: ADME, organism-based, Canis lupus familiaris; in short: as §4
[22] = Half life in dog at 25 mg/kg, iv administered as single dose; type: ADME, organism-based, Canis lupus familiaris; in short: as §4
[23] = Cmax in dog at 5 mg/kg, po administered as single dose; type: ADME, organism-based, Canis lupus familiaris; parameters: dose 5 mg/kg, route oral; in short: as §3
[24] = Cmax in dog at 15 mg/kg, po administered as single dose; type: ADME, organism-based, Canis lupus familiaris; parameters: dose 15 mg/kg, route oral; in short: as §3
[25] = Cmax in dog at 50 mg/kg, po administered as single dose; type: ADME, organism-based, Canis lupus familiaris; parameters: dose 50 mg/kg, route oral; in short: as §3
[26] = Cmax in dog at 150 mg/kg, po administered as single dose; type: ADME, organism-based, Canis lupus familiaris; parameters: dose 150 mg/kg, route oral
[27] = Oral bioavailability in dog at 5 mg/kg administered as single dose; type: ADME, organism-based, Canis lupus familiaris; in short: as §4
[28] = Oral bioavailability in dog at 15 mg/kg administered as single dose; type: ADME, organism-based, Canis lupus familiaris; in short: as §4
[29] = Oral bioavailability in dog at 50 mg/kg administered as single dose; type: ADME, organism-based, Canis lupus familiaris; in short: as §4
[30] = Oral bioavailability in dog at 150 mg/kg administered as single dose; type: ADME, organism-based, Canis lupus familiaris
[31] = Tmax in Sprague-Dawley rat at 10 to 50 mg/kg, po administered as single dose; type: ADME, organism-based
In short: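 Sprague-Dawley rats each received one dose of drug, either iv across 10-50 mg/kg or orally at 10, 25 and 50 mg/kg. Plasma pharmacokinetics covered CL, AUC0-inf, t1/2, Cmax and Tmax. Oral bioavailability (%F) was obtained from the oral and iv exposures.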

[32] = Drug uptake in C57Bl6 mouse plasma at 50 mg/kg, po administered as single dose measured at 1 hr post-dose; type: ADME, organism-based
In short: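 C57Bl/6 mice received a single oral dose of 50 mg/kg. Drug levels were compared in plasma and other organs over time after dosing.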

[33] = Toxicity in rat administered twice daily for 28 days with 2 week recovery
In short: (§5)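 Rats and dogs underwent 28-day repeat-dose studies with twice-daily dosing, followed by a 2-week recovery period. The NOAEL (mg/kg/dose BID) was established, and the matching systemic exposure was reported as AUC0-inf.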

[34] = Toxicity in dog administered twice daily for 28 days with 2 week recovery; parameters: species or system Canis lupus familiaris; in short: as §5
[35] = AUC (0 to infinity) in rat at 250 mg/kg administered twice daily for 28 days with 2 week recovery; type: ADME, organism-based; parameters: dose 250 mg/kg, time infinity
[36] = AUC (0 to 12 hrs) in dog at 200 mg/kg administered twice daily for 28 days with 2 week recovery; type: ADME, organism-based, Canis lupus familiaris; parameters: dose 200 mg/kg, time < 12 hr

SMILES: O[C@H](C[C@H]1c2c(F)cccc2-c2cncn21)[C@H]1CC[C@H](O)CC1 [NAVOXIMOD]
- half-life [1]: 1.2 h
- half-life [2]: 3.3 h
- Cmax [3]: 2260 ng/mL
- Cmax [4]: 14200 ng/mL
- bioavailability [5]: 69%
- bioavailability [6]: 87%
- clearance [7]: 59.3 mL/min/kg
- clearance [8]: 56.1 mL/min/kg
- clearance [9]: 53.7 mL/min/kg
- clearance [10]: 41.4 mL/min/kg
- AUC(0-inf) [11]: 282 ng·h/mL
- AUC(0-inf) [12]: 901 ng·h/mL
- AUC(0-inf) [13]: 3130 ng·h/mL
- AUC(0-inf) [14]: 10000 ng·h/mL
- AUC(0-inf) [15]: 207 ng·h/mL
- AUC(0-inf) [16]: 1040 ng·h/mL
- AUC(0-inf) [17]: 8640 ng·h/mL
- AUC(0-inf) [18]: 57800 ng·h/mL
- half-life [19]: 2.2 h
- half-life [20]: 1.6 h
- half-life [21]: 4.8 h
- half-life [22]: 6.9 h
- Cmax [23]: 132 ng/mL
- Cmax [24]: 1400 ng/mL
- Cmax [25]: 7860 ng/mL
- Cmax [26]: 40400 ng/mL
- bioavailability [27]: 13.7%
- bioavailability [28]: 22.3%
- bioavailability [29]: 43%
- bioavailability [30]: 71.8%
- Tmax [31]: 0.5 h
- Drug uptake [32]: Active
- NOAEL at 28 days [33]: 250 mg/kg
- NOAEL at 28 days [34]: 200 mg/kg
- AUC(0-inf) [35]: 22500 ng·h/mL
- AUC at 12 h [36]: 22600 ng·h/mL
